Broadly, the IC50 is the concentration that gives 50% inhibition. As a reminder, the MIC is the least concentration at which growth counts as inhibited.

Results on 9 molecules are retold here after ChEMBL document CHEMBL1154804, “Diterpenes, sesquiterpenes, and a sesquiterpene-coumarin conjugate from Jatropha integerrima” (J Nat Prod, 2009).

≈ marks a conversion by molar mass, not a printed value. Calls of active or inactive are those of the source. The rule behind the calls is not given here.

For data set [1], the system named is Mycobacterium tuberculosis. The data set can be described thus: Antitubercular activity against Mycobacterium tuberculosis H37Ra at 200 ug/ml after 4 days by microplate alamar blue assay. In kind it is functional, organism-based. The essentials: (§1)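 M. tuberculosis H37Ra tested in an Alamar Blue microplate assay. Values are given as MIC in µg/mL. The highest level tested was 200 µg/mL.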
(In general: Alamar Blue is a resazurin reagent that responds to reducing activity.)

Data set [2] deals with Plasmodium falciparum. Nature of the data set: Antiplasmodial activity against multidrug-resistant Plasmodium falciparum K1 assessed as [3H]hypoxanthine incorporation after 24 hrs by microtiter plate scintillation counting. The data set is classed as functional, organism-based. Summed up: (§2)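 K1 multidrug-resistant P. falciparum kept in continuous culture (Trager–Jensen). In vitro activity measured by a microculture radioisotope technique (Desjardins method). The highest level tested was 10 µg/mL.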

Data set [3] concerns Vero. The data set can be described thus: Cytotoxicity against african green monkey Vero cells at 50 ug/ml by sulforhodamine B assay. The note with it: chlorocebus sabaeus. In kind it is cell-based. Summed up: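 African green monkey kidney fibroblasts (Vero) exposed to test material at 50 µg/mL; cell growth read by a colorimetric method (Skehan and coworkers).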
A general note: In SRB staining, fixed cells bind dye roughly in proportion to their protein.

The test system of data set [4] is Plasmodium falciparum. The data set can be described thus: Antiplasmodial activity against multidrug-resistant Plasmodium falciparum K1 assessed as [3H]hypoxanthine incorporation at 10 ug/ml after 24 hrs by microtiter plate scintillation counting. The data set is classed as functional, organism-based. Summed up:
as §2

Data set [5] concerns Vero. The data set can be described thus: Cytotoxicity against african green monkey Vero cells by sulforhodamine B assay. In kind it is cell-based. The note with it: chlorocebus sabaeus. The essentials:
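Vero cells were described as African green monkey kidney fibroblasts. Read-out was by the colorimetric method of Skehan and coworkers. Compounds were tested up to 50 µg/mL.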

The subject of data set [6] is Mycobacterium tuberculosis. The data set can be described thus: Antitubercular activity against Mycobacterium tuberculosis H37Ra after 4 days by microplate alamar blue assay. The data set is classed as functional. The note with it: 96 h. The essentials:
as §1

As for `C=C1CC[C@@H]2[C@H](c3c(C)c(O)c4c(c31)C(=O)[C@](C)(O)C4)C2(C)C`, in data set [1], the result was inactive. Further, the IC50 in the data set on Plasmodium falciparum [2] stood at 4.1 µg/mL. Also, in the data set on Vero [3], the Activity result was “Non-toxic”.
For `C=C1CC[C@@H]2[C@H](c3c(C)c(O)c4c(c31)C(=O)[C@@](C)(O)C4)C2(C)C`, the outcome (in the data set on Plasmodium falciparum [4]; in data set [1]) was inactive. 49.4 µg/mL (≈ 158 µM) corresponded to half-maximal inhibition in the data set with Vero [5] (IC50).
Take `C[C@H]1[C@@H](O)O[C@@H]2O[C@@]3(C)CC[C@H]4[C@H](C)CC[C@@H]1[C@@]24OO3` [ARTENIMOL]: in the data set on Plasmodium falciparum [2], the IC50 is 4 nM.
For the molecule `C=C(C)[C@@H]1CC[C@]23CO[C@@]4(OO2)C2=C(C(=O)C(C)=C[C@@H]1[C@@H]23)[C@H](O)[C@H]4C` [CANIOJANE], the IC50 in the data set on Vero [5] worked out at 12.9 µg/mL (≈ 37.5 µM); in the data set on Plasmodium falciparum [2], 3.3 µg/mL. Moreover, the lowest concentration to inhibit growth in data set [6] (MIC) was 25 µg/mL (≈ 72.6 µM).
For the molecule `Cc1c2ccncc2c(C)c2c1[nH]c1ccccc12` [ELLIPTECINE], in the data set on Vero [5], the IC50 is 0.7 µg/mL (≈ 2.84 µM).
The molecule `NNC(=O)c1ccncc1` [ISONIAZID] displayed an MIC in data set [6] of 0.1 µg/mL (≈ 0.729 µM).
For `C=C1CC[C@@H]2[C@H](c3c(C)c(O)c4c(c31)C(=O)[C@@H](C)C4)C2(C)C` [JATROPHOLONE A], the outcome in data set [1] was inactive. Further, in the data set on Plasmodium falciparum [2], the IC50 is 5.4 µg/mL. Besides, in the data set on Vero [3], the Activity entry is reported as “Non-toxic”.
With `C=C1CC[C@@H]2[C@H](c3c(C)c(O)c4c(c31)C(=O)[C@H](C)C4)C2(C)C` [JATROPHOLONE B], the outcome (in the data set on Plasmodium falciparum [4]; in data set [1]) was inactive. Also, the Activity entry in the data set on Vero [3] is reported as “Non-toxic”.
Take `NC[C@H]1O[C@H](O[C@H]2[C@H](O)[C@@H](O[C@H]3O[C@H](CO)[C@@H](O)[C@H](N)[C@H]3O)[C@H](N)C[C@@H]2N)[C@H](O)[C@@H](O)[C@@H]1O` [KANAMYCIN]: the minimal inhibitory concentration (MIC) in data set [6] was 2.5 µg/mL (≈ 5.16 µM).
